Measurements: PubChem BioAssay
The source made the active and inactive calls.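 Rule for the calls, unless noted: active = viability loss from added drug above about 55%, and viability with drug at most 40%, in both replicates (limit read from the data, passing the limit was not always enough); inconclusive = both conditions met in only one replicate; inactive = neither replicate meets both conditions.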

Legend:
[1] = reducers of endogenous Her2 protein level, primary screen, SKBR3 breast tumor cells, AlphaScreen, ATP viability (AID 461;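 active = Her2 level under about 52% in both replicate screens, with viability over 70% of control, limit read from the data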;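 for Her2 level: lower value means less Her2 protein in the cells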;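 for viability: percent of carrier control wells set as 100% viability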); conditions: 18-24 h, measured here: SKBR3 viability, ATP luminescence, at 10 µM
[2] = molecular target: Receptor tyrosine-protein kinase erbB-2 (Homo sapiens) (UniProt P04626); assay: as above; conditions: 18-24 h, at 10 µM, stronger effect = lower value
[3] = SK-BR-3 cell growth inhibitors, pilot screen, 24 h, human (AID 572;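 active = viability at or below 10% of carrier control in both of two separate runs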;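 note: compound exposure lasted between 18 and 24 h rather than exactly 24 h; 100% = carrier-treated control wells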); conditions: SK-BR-3 viability, CellTiter-Glo luminescence, at 10 µM, stronger effect = lower value
[4] = HUVEC growth inhibition – cell-based, human, primary screen (AID 575;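 active = viability at or below 30% in both replicate assays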;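 note: 100% = median of untreated cell wells with 0.1% DMSO on each plate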); conditions: HUVEC proliferation, CellTiter-Glo luminescence, 72 h; at 10 µM; stronger effect = lower value
In short: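 Timing: 72 h treatment at 37 °C; material: HUVEC primary cells; technique: CellTiter-Glo luminescence measuring cellular ATP; controls: vehicle and MePR control wells; measure: percent of median DMSO-control luminescence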

[5] = growth inhibitors of H69AR lung tumor, primary screen, human, duplicate replicates (AID 580;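 active = viability at or under a set limit in both replicates, limit being median viability minus 3 SD, cut at about 48% in these data, passing the limit was not always enough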;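 note: 100% = mean luminescence of untreated wells and 0% = no signal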); conditions: H69AR lung tumor cells viability, ATP luminescence, 72 h; at 10 µM; stronger effect = lower value
[6] = reversal of MRP1-mediated doxorubicin resistance, pilot screen, H69AR cells, doxorubicin co-treatment (AID 601); conditions: CellTiter-Glo, 72 h, at 10 µM; for differential viability (reversal): stronger effect = higher value
[7] = 384-well plate pilot, post-Golgi transport modulator project, inhibition of yeast transport mutant growth (AID 636; in the data active = inhibition above about 31%); conditions: absorbance 615 nm, about 18 h, stronger effect = higher value
[8] = growth suppression of yeast trafficking mutant, preliminary HTS, modulators of trafficking downstream of Golgi apparatus project, 1536-format plate, OD 615 nm (AID 637; in the data active = inhibition above about 30%); conditions: yeast transport mutant growth, absorbance 615 nm, 18 h; stronger effect = higher value
[9] = H69AR cells + 2 uM doxorubicin, measured here: viability with 2 uM doxorubicin, stronger effect = lower value
[10] = H69AR cells, compound alone cytotoxicity

Receptor tyrosine-protein kinase erbB-2 (Homo sapiens), sequence (P04626 whole entry, looked up): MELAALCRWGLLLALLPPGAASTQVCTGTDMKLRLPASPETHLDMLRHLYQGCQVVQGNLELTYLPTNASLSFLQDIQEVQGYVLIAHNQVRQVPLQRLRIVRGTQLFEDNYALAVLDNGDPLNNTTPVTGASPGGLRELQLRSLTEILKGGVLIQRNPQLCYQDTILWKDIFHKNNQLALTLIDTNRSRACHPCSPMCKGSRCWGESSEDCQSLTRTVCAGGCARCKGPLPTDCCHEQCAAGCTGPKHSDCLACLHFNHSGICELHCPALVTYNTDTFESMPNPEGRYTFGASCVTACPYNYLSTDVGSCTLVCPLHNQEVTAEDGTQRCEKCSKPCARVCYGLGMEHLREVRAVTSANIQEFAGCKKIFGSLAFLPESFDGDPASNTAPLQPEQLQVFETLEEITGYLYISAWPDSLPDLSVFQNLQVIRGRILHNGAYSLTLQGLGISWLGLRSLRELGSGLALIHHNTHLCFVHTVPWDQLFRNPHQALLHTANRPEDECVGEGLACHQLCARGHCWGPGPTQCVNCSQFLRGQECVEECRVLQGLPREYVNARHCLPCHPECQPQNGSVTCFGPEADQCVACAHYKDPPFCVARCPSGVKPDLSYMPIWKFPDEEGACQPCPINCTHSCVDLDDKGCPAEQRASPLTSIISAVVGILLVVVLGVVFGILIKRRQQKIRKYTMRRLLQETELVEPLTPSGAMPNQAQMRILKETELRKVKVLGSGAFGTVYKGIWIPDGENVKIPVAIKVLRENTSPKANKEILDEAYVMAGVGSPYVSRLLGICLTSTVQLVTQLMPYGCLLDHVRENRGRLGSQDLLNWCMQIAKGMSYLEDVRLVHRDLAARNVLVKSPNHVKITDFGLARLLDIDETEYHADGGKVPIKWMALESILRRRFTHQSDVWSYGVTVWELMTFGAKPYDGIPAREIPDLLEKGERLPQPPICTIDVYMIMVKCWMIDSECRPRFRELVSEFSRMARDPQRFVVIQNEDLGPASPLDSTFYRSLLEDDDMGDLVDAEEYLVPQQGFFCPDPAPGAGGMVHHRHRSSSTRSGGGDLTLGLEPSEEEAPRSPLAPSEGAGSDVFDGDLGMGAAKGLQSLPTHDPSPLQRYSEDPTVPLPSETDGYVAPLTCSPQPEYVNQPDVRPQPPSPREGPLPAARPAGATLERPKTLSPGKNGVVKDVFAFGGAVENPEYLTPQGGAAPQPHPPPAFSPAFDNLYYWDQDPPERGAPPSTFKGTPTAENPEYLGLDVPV

Compound	viability [1] [%]	Her2 level [2]	viability [3]	viability [4]	viability [5]	differential viability (reversal) ([6]; H69AR cells + 2 uM doxorubicin)	viability [6, 9] [%]	viability [6, 10] [%]	inhibition [7]	inhibition [8]
Cc1noc(NS(=O)(=O)c2ccc(N3C(=O)c4ccccc4C3=O)cc2)c1C	116	98% (inactive)	116% (inactive)	99.1% (inactive)	107% (inactive)	0.49% (inactive)	106	107	-3.47% (inactive)	2.58% (inactive)
COc1ccc(-n2c(=O)[nH]cc(C(=O)Nc3ccc(NC(C)=O)cc3)c2=O)cc1	100	106% (inactive)	100% (inactive)	98.8% (inactive)	96.1% (inactive)	0.385% (inactive)	95.7	96.1	-3.78% (inactive)	0% (inactive)
c1ccc(Cn2nnnc2CN2CCN(c3ncccn3)CC2)cc1	99	97.5% (inactive)	99% (inactive)	92.1% (inactive)	100% (inactive)	-0.765% (inactive)	101	100	-3.47% (inactive)	0.98% (inactive)
CC(C)OC(=O)c1cc(=O)[nH]c2ccccc12	128	79% (inactive)	128% (inactive)	95.7% (inactive)	102% (inactive)	21.9% (inactive)	80.7	102	-2.47% (inactive)	-2.22% (inactive)
c1cncc(-c2nnc3sc(-c4ccco4)nn23)c1	118	106% (inactive)	118% (inactive)	99.5% (inactive)	91.5% (inactive)	-6.86% (inactive)	98.3	91.5	-5.39% (inactive)	4.68% (inactive)
O=C(c1ccccc1-c1ccccc1)N1CCN(c2ccccn2)CC1	69.5	93% (inactive)	69.5% (inactive)	58.8% (inactive)	16% (active)	-57.7% (inactive)	73.7	16	-6.76% (inactive)	-4.75% (inactive)
COc1ccccc1-c1nc(C#N)c(N2CCN(c3ccccc3)CC2)o1	104	79.5% (inactive)	104% (inactive)	70.4% (inactive)	89.8% (inactive)	10.2% (inactive)	79.6	89.8	-3.68% (inactive)	3.65% (inactive)
Cc1ccc2cc(C(c3nnnn3CC3CCCO3)N3CCCC4(CCCCC4)C3)c(=O)[nH]c2c1 (stereo not given)	107	92.5% (inactive)	107% (inactive)	97.9% (inactive)	85.1% (inactive)	-8.48% (inactive)	93.6	85.1	-7.27% (inactive)	0% (inactive)
O=C(CN1CCN(c2ncccn2)CC1)Nc1ccccc1-n1cccc1	102	79% (inactive)	102% (inactive)	81.4% (inactive)	92.9% (inactive)	2.44% (inactive)	90.5	92.9	-1.43% (inactive)	-6.83% (inactive)
CCOC(=O)c1ccc(Oc2nc(SC)nc(N(C)C)n2)cc1	73.5	100% (inactive)	73.5% (inactive)	85% (inactive)	107% (inactive)	2.66% (inactive)	105	107	-1.54% (inactive)	-8.17% (inactive)
Cc1ccc(-c2nnn(CC(=O)N(CC3CCCO3)C(C(=O)NC(C)(C)C)c3ccc(F)cc3)n2)o1 (stereo not given)	106	96% (inactive)	106% (inactive)	100% (inactive)	101% (inactive)	3.52% (inactive)	97.4	101	-1.07% (inactive)	-4.03% (inactive)
CSc1nnc(-c2nnc(SC)n2-c2ccccc2)n1-c1ccccc1	87	83.5% (inactive)	87% (inactive)	89.8% (inactive)	98.3% (inactive)	9.77% (inactive)	88.6	98.3	-5.73% (inactive)	6.77% (inactive)
CCn1cc(C2=NCC(C)O2)c2ccccc21 (stereo not given)	96.5	83% (inactive)	96.5% (inactive)	74.8% (inactive)	93.5% (inactive)	3.18% (inactive)	90.3	93.5	-5.54% (inactive)	-0.32% (inactive)
Cn1c(=O)n(CC(=O)OCc2ccccc2)c(=O)c2c1nc1n2CCCN1C1CCCCC1	81	86% (inactive)	81% (inactive)	96.4% (inactive)	78.7% (inactive)	32.8% (inactive)	45.9	78.7	-6.35% (inactive)	-0.16% (inactive)
CCOC(=O)C(NC(=O)Nc1ccccc1)(OCC)C(F)(F)F (stereo not given)	114	98% (inactive)	114% (inactive)	84.5% (inactive)	93.3% (inactive)	6.82% (inactive)	86.5	93.3	-0.26% (inactive)	12.1% (inactive)
